Source: PubChem BioAssay
PRMT1 FP inh: PRMT1 methyltransferase inhibitors, primary screen, biochemical, fluorescence polarization | recombinant PRMT1, activity-based probe fluorescence polarization | inhibition, % at 2.79 µM | Protein arginine N-methyltransferase 1 (Homo sapiens), Q99873 | 370,000 compounds, 1.3% hits;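 active = inhibition above about 21% made by adding two undisclosed values, limit read from the data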
UHRF1 MBD2 ctr: UHRF1 methylated DNA binding inhibitors, primary screen, counter-screen for MBD2 inhibitor project, biochemical, TR-FRET, human UHRF1, single concentration; E3 ubiquitin-protein ligase UHRF1 (Homo sapiens), Q96T88; inhibition, % at 4.4 µM; AID 687016, 2013; 370,000 compounds, 0.75% hits; UHRF1 binding to methylated oligo; in the data active = inhibition above about 21%;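 also: UHRF1 SRA domain binding a hemimethylated CpG hairpin DNA probe; 0% = median of test compound wells and 100% = reference inhibitor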
LEDGF integ inh: blockers of LEDGF/p75-dependent integrase strand transfer – biochemical, TR-FRET, high throughput, primary screen; TR-FRET IN-LEDGF/p75 DNA integration, Eu/Cy5; inhibition, % at 3.7 µM; 370,000 compounds, 0.64% hits; HIV-1 integrase (with human LEDGF/p75); AID 743269, 2014;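 active = inhibition above the screen-wide mean plus 3 SD, cut at about 13% in these data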;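 also: signal is the Cy5 over europium emission ratio at 671 and 618 nm; 0% = plate median of compound wells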
ABHD5 PLIN5 PPI: ABHD5-PLIN5 interaction inhibitors, primary screen, cell lysate, split luciferase complementation, luminescence; Split G. princeps luciferase complementation, 4 h; 360,000 compounds, 0.78% hits; inhibition, % at 4 µM;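 active = inhibition above the mean inhibition across every tested compound plus 3 SD, cut at about 22% in these data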;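 also: 0% = DMSO only wells and the 100% control is not disclosed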
Target sequence (Q00G26 whole entry, looked up): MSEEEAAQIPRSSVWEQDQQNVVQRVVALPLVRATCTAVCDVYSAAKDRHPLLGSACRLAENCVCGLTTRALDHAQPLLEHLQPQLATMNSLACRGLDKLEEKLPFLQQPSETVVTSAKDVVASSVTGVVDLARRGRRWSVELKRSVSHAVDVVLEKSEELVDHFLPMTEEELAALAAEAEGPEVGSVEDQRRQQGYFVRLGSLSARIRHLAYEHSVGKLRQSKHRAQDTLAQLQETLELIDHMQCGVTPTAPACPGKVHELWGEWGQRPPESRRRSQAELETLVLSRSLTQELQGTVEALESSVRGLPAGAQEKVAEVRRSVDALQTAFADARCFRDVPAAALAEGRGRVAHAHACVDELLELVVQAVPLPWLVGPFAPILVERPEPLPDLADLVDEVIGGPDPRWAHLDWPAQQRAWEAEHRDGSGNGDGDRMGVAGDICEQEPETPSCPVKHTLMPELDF
Target sequence (Q8WTS1 whole entry, looked up): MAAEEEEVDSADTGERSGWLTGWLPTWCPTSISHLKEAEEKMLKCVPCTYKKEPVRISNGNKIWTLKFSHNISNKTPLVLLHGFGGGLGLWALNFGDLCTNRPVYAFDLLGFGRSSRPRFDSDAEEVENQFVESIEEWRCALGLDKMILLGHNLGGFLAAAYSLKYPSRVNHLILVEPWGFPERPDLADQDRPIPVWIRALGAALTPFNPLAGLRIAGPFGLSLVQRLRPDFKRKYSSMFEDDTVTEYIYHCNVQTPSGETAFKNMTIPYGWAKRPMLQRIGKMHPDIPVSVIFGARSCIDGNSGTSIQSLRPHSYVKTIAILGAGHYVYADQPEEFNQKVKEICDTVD
RBBP9 inhibitor: human RBBP9 inhibitors, primary screen, biochemical, fluorescence polarization, FP-Rh probe, HTS; Serine hydrolase RBBP9 (Homo sapiens), O75884; recombinant RBBP9; inhibition, % at 7.94 µM; 220,000 compounds, 0.2% hits;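 active = inhibition above the campaign mean of all tested compounds plus 3 SD, cut at about 14% in these data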;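 also: plate controls were DMSO wells with RBBP9 for no effect and wells lacking RBBP9 protein for full effect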
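System: RBBP9 protein / Buffer or medium: Tris/NaCl buffer pH 8.0 with 0.1% Pluronic / Probe or stimulus: Serine-hydrolase probe FP-Rh, 375 nM pre-mixing / Dosing: 7.94 µM single dose, 0.794% DMSO / Times: enzyme-compound preincubation 30 min, then probe labeling 45 min, 25 °C / Technique: fluorescence polarization (mP), excitation 525 nm, emission 598 nm / Replication: singlicate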
MBD2 inh: inhibitors of MBD2 binding to methylated DNA, primary screen, biochemical, TR-FRET, DNA-binding domain, human; Methyl-CpG-binding domain protein 2 (Homo sapiens), Q9UBB5; MBD2 binding to methylated oligonucleotide; inhibition, % at 4.4 µM; 370,000 compounds, 0.31% hits; AID 686964, 2013; in the data active = inhibition above about 13%
PRMT1 inh conf: PRMT1 methyltransferase inhibitors, confirmation, biochemical, fluorescence polarization, triplicate; inhibition, % at 2.79 µM; recombinant His-PRMT1, activity-based probe fluorescence polarization; shares compounds with PRMT1 FP inh; 3,300 compounds, 42% hits;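 active = mean inhibition across replicates above the hit cutoff derived for the earlier primary screen, cut at about 22% in these data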
The depositor's hits bear a star; . = no result shown. Rows were chosen to be rich in hits. Some 3.1% of all compounds tested hit in one or more screens of this group.

SMILES | PRMT1 FP inh | UHRF1 MBD2 ctr | LEDGF integ inh | ABHD5 PLIN5 PPI | RBBP9 inhibitor | MBD2 inh | PRMT1 inh conf
[N-]=C=C1C(=S)NC(=O)[C@H]([n+]2ccccc2)[C@H]1c1ccc(Cl)cc1 | 25* | -1 | -1 | -13 | -4 | -5 | 32*
COc1ccccc1NC(=O)CSc1nc2c(sc3ccccc32)c(=O)n1CCN(C)C | 70* | -2 | -1 | 14 | 0 | -6 | 72*
N#Cc1c(Cl)nsc1NN | 40* | 11 | -1 | -29 | -4 | 8 | 7
COC(=O)C1=C(C)N(C)C(=NCc2ccccc2)NC1c1ccc(F)cc1 (stereo not drawn) | -3 | -2 | 0 | . | . | -4 | .
N#CCc1c(C#N)c(N)nc(N2CCCC(O)C2)c1C#N (stereo not drawn) | 31* | 0 | -11 | 7 | -7 | 1 | 3
CN(c1ccc(C(=O)O)cc1)S(=O)(=O)c1ccccc1 | 1 | -2 | 1 | -5 | -6 | 1 | .
O=C(Nc1cnc2ccccc2c1)N1CCCCC1 | -6 | -1 | 0 | -4 | 8 | 0 | .
C[n+]1c2n(c3ccccc31)N=C(c1ccccc1)CS2 | 48* | -28 | -4 | -8 | -1 | -4 | 8
Nc1[nH]c(C(=O)c2ccccc2)c(-c2ccccc2Br)c1C(=O)c1cccs1 | -4 | 0 | 4 | . | . | -1 | .
Cc1ccc(S(=O)(=O)NCC2CN(S(=O)(=O)c3ccc(C)cc3)c3ccccc3C(=O)N2c2ccc(F)cc2)cc1 (stereo not drawn) | -2 | 12 | 7 | . | . | -1 | .
COC(=O)[C@H](C(C)C)N1CCc2nnn(Cc3ccc(C)cc3)c2-c2cc(F)ccc2S1(=O)=O | -1 | 0 | 1 | . | . | 1 | .
Cc1cc(C)n2c(=S)[nH]nc2n1 | 56* | 2 | -1 | -26 | 13 | 0 | 91*
CCCC1CCC2(CCCN2CCOC(=O)Nc2ccccc2OC)CC1 (stereo not drawn) | -4 | -1 | 4 | . | . | 1 | .
CCOC(=O)NC(=O)C(/C=N/c1sccc1C(=O)OC)=C(\C)O | 45* | -5 | 5 | 4 | 9 | -1 | 0
CCOC(=O)C1CSc2[nH]c(=O)sc2C1c1ccccc1 (stereo not drawn) | 31* | -2 | 1 | -10 | 0 | -4 | -2
c1nc(SSc2ncnc3nc[nH]c23)c2[nH]cnc2n1 | 48* | 0 | -4 | -18 | . | 0 | 96*
O=[N+]([O-])c1cc2c(cc1Br)-c1ccccc1C2 | 38* | -6 | -2 | -6 | . | 0 | -3
O=C(CSc1ccc(-c2ccco2)nn1)c1cccc([N+](=O)[O-])c1 | 31* | 3 | 6 | 2 | -7 | -3 | 4
CCN1/C(=C/C=C/C=C/C=C/c2sc3ccccc3[n+]2CC)Sc2ccccc21 | 53* | -12 | -5 | 7 | . | 1 | 23*
C=CCNc1cccc2c1S(=O)(=O)N[C@H](CC(C)C)CO2 | 2 | 2 | -3 | . | . | -8 | .
COc1ccc(-c2sc3ccccc3c2/C=C/c2ccc(N)cc2)cc1 | -2 | -1 | -4 | 5 | . | -1 | .
O=C(NCc1ccc(F)c(F)c1)C1CCCN(c2nc3ccccc3o2)C1 (stereo not drawn) | 16 | 8 | 0 | . | . | 5 | .
Cc1noc(C)c1S(=O)(=O)Nc1ccc(C(=O)N2CCc3ccccc3C2)cc1 | 2 | 1 | 0 | 6 | 2 | -5 | .
c1ccc2c(C(c3nnnn3-c3ccc4c(c3)OCCO4)N3CCCC3)ccnc2c1 (stereo not drawn) | 3 | -6 | -1 | -6 | . | -4 | .
O=C(NCCN1CCC(Cc2ccccc2)CC1)C1CCCN(S(=O)(=O)c2ccc(Cl)s2)C1 (stereo not drawn) | -10 | 2 | 4 | . | . | 0 | .
